# High-throughput results (PubChem BioAssay)
# Rows were chosen to be rich in hits. Some 3% of all compounds tested hit in one or more screens of this group.
# esBAF inh: Bmi1 luciferase reporter increase in mESCs, primary screen, esBAF inhibitor project, mouse ES cells, Bmi1 luciferase knock-in, single point. reporter increase, % at 12.5 µM. 24 h; 100% = twice the neutral-well signal. hit rate 2% among 350,000; in the data active means activation above about 40%;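 further: 0% = median of the plate's neutral control wells and 100% = double that signal; a rise in the Bmi1 reporter signal indicates esBAF inhibition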
# CASP6 VEID inh: human caspase-6 inhibitors, primary screen, biochemical, VEID-R110 fluorescence, single point, set 2; P55212; hit rate 0.53% among 350,000; purified caspase-6, Z-VEID-R110 cleavage fluorescence; inhibition, % at 12.5 µM;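 active means mean inhibition across replicates at least about 35%, with every replicate also reaching that limit, limit read from the data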;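 further: 0% = median of neutral control wells and 100% = no fluorescence left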
# Target sequence (P55212 24-179 limits assumed): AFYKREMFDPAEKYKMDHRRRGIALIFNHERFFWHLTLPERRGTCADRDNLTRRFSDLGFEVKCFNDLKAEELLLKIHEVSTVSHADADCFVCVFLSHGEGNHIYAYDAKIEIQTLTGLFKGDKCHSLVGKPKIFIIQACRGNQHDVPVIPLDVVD
# Target sequence (P55212 194-293 limits assumed): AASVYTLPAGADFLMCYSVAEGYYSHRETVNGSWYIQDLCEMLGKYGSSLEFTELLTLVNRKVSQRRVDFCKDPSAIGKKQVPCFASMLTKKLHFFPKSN
# MITF TRPM1 HTS: activators of MITF-driven TRPM1 promoter reporter, primary screen, cell-based, SK-MEL-5, luciferase, single point; activation, % at 12.5 µM; hit rate 0.75% among 300,000; AID 588334, 2011; SK-MEL-5 TRPM1-promoter luciferase, 24 h; % of positive control, neutral wells = 0;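 active means mean activation of at least 80% with every replicate also reaching 80%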;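 further: 0% = neutral control wells and 100% = parthenolide positive control wells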
# Xi reactivation: activators of inactive X chromosome reactivation, primary screen, imaging, XiGFP fibroblasts, GFP high-content imaging, set 2 | XiGFP mouse fibroblasts, % GFP-positive cells imaging, 3 d; cells co-treated with 5-aza-dC sensitizer; scaled so ellipticine positive control = 100% | activation, % at 7.58 µM | hit rate 0.055% among 360,000 | AID 743238, 2013;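 active means mean normalized replicate activation at least 10% and every replicate at or above 10%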;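 further: 0% = median of on-plate neutral control wells and 100% = ellipticine 6 µM median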
#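 System: 68-5-11 XiGFP fibroblast line | Buffer or medium: DMEM containing 5-aza-dC | Compound: Single point | Times: Compounds 3 days, fix/stain 15 min at room temperature | Benchmarks: Positive control ellipticine, 6 µM final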
# Wnt bcat act: Wnt/beta-catenin pathway activators, primary screen, cell-based, plate reader, single point. Wnt/beta-catenin reporter cell assay, activator. activation, % at 9.35 µM. hit rate 1.2% among 300,000. AID 743398, 2014; in the data active means activation above about 30%, passing the limit was not always enough;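 further: 0% = neutral control wells and 100% = positive control wells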
# NSD2 HMT inh: NSD2 histone methyltransferase inhibitors, primary screen, biochemical, AlphaScreen, single concentration, set 2. inhibition, % at 12.5 µM. hit rate 0.54% among 310,000. NSD2 peptide methylation, 120 min. Histone-lysine N-methyltransferase NSD2 (Homo sapiens), O96028; in the data active means inhibition above about 50%
# An asterisk follows results filed as active; ? = inconclusive; · = no result shown.
SMILES,esBAF inh,CASP6 VEID inh,MITF TRPM1 HTS,Xi reactivation,Wnt bcat act,NSD2 HMT inh
O=C(CCn1cccn1)N1CCCC(N2CCN(c3cccc(C(F)(F)F)c3)CC2)C1 (stereo not drawn),-7.9,1.8,-12.7,0.1,31.7*,13.8
COc1cccc(S(=O)(=O)N(C)C[C@H]2OCc3ccccc3-c3ccccc3C(=O)N([C@H](C)CO)C[C@@H]2C)c1,3.7,3.9,·,0.7,·,·
Cc1cc(C)c(-c2csc(Cc3nc(-c4cc5ccccc5oc4=O)cs3)n2)cc1C,·,·,-12.9,-0.1,·,-4.3
COc1cccc(NC(=O)N(C)C[C@H]2OCc3ccccc3-c3ccccc3C(=O)N([C@@H](C)CO)C[C@@H]2C)c1,·,·,·,0.7,·,·
COc1cc(OC)cc(C(=O)O/N=C(\N)c2ccccn2)c1,·,-0.8,·,0.0,52.4*,-0.7
c1ccc(-c2cnc(-c3ccccn3)nn2)cc1,-15.3,-6.1,48.8,1.8,46.0*,·
O=C(Nc1ccc2c(c1)[C@H]1C[C@H](CC(=O)N3CCCCC3)O[C@@H](CO)[C@H]1O2)Nc1ccccc1F,-1.9,36.1*,·,0.2,·,·
c1ccc(-c2cnc(-c3ccccc3)nn2)cc1,-39.5,-7.8,14.3,0.2,23.4,·
Cc1ccc(C)c(NC(=O)c2cc3ccccc3o2)c1,74.0*,26.6,·,-0.2,2.5,13.3
O=C(Nc1ccc(F)cc1F)c1cc2ccccc2oc1=O,19.7,-1.3,·,0.0,49.9*,-2.8
CNC[C@H]1Oc2ccc(NC(C)=O)cc2CC(=O)N(C)C[C@@H]1C,·,·,·,0.1,·,·
Cc1ccc(OCc2cc(C(=O)N3CCC(c4ccccc4Cl)C3)no2)cc1C (stereo not drawn),57.1*,1.7,50.5,0.0,29.1,-2.7
O=[N+]([O-])c1ccc(S(=O)(=O)N2CCC3(CC2)OCCN3S(=O)(=O)c2cccs2)cc1,·,35.6*,-13.0,0.0,27.8,11.7
CCCNC(=O)C[C@H]1C[C@@H]2c3cc(N(C)C)ccc3O[C@@H]2[C@@H](CO)O1,4.1,12.4,·,-0.1,·,·
COC(=O)C[C@@H]1CC[C@H]2[C@@H](COC[C@H](O)CN2C(=O)Nc2cccc(F)c2)O1,20.2,1.6,·,0.1,·,·
Nc1ccc2nc(-c3ccccc3)[nH]c2c1,26.5,·,·,·,20.7,-2.5
Nc1[nH]ncc1N=Nc1ccc(Cl)cc1,47.3*,·,63.8,·,·,5.7
O=C(Nc1ccc(Cl)cc1)Nc1cccnc1,34.0,-1.0,6.5,·,-0.7,-2.3
Cn1c(SCC(=O)O)nc2ccccc2c1=O,2.7,2.1,-1.6,·,-1.4,·
CCC(=O)N[C@@H]1C=C[C@H](CC(=O)NCC2CC2)O[C@@H]1CO,·,1.3,·,-0.1,·,·
COc1cccc(C(=O)OCC(=O)c2c[nH]c3ccccc23)c1OC,43.5*,-0.3,52.6,0.2,5.5,·
Cn1c(CSc2ccccc2)c(C#N)c2ccccc21,63.4*,·,75.9,·,·,-2.5
O=C(Nc1ccon1)c1sc2cc(Cl)ccc2c1Cl,47.3*,-2.3,28.2,0.2,20.5,-1.7
CNC(=O)Nc1ccc2nc(C)sc2c1,·,1.5,1.4,0.1,·,0.2
N#CC(=C1CCCC1)c1nc(-c2cc3ccccc3oc2=O)cs1,107.8*,0.6,87.8*,·,19.4,·
SMILES,esBAF inh,CASP6 VEID inh,MITF TRPM1 HTS,Xi reactivation,Wnt bcat act,NSD2 HMT inh
CC(C)CC1C(C#N)=C(N)Oc2n[nH]c(-c3cccs3)c21 (stereo not drawn),21.3,·,·,·,37.1*,7.6
O=C(Nc1nc2ccccc2n1CCN1CCCC1)c1ccc(Cl)cc1,48.4*,·,·,·,2.9,1.9
C[C@@H]1CN([C@H](C)CO)C(=O)c2cc(NC(=O)Nc3cccc4ccccc34)ccc2O[C@@H](C)CCCCO[C@@H]1CN(C)S(=O)(=O)c1ccccc1,·,·,·,0.3,·,·
Cc1nn2c(N)c(-c3ccccc3)cnc2c1-c1ccc(Cl)cc1,?,-0.2,101.1*,0.3,16.6,-1.9
C[C@H](CO)N1C[C@H](C)[C@@H](CN(C)Cc2ccc3c(c2)OCO3)Oc2c(NC(=O)CCC(F)(F)F)cccc2C1=O,·,·,·,0.1,·,·
CC(C)NC(=O)N(C)C[C@@H]1Oc2c(NS(C)(=O)=O)cccc2C(=O)N(C)C[C@@H]1C,·,·,·,0.1,·,·
COc1ccc(CNC(=O)c2csc3c2CCCC3)cc1,4.7,3.3,5.5,0.0,-2.4,-2.5
CC(=O)c1sc(NC(=O)COc2ccccc2)nc1C,33.4,-3.8,50.9,0.1,5.9,2.6
C=CCN=c1scc(-c2ccco2)n1/N=C/c1ccc(O)c(O)c1O,·,23.1,39.2,0.4,41.7*,16.5
O=C(c1ccc(-c2cccc(C(F)(F)F)c2)o1)N1CCOCC1,70.5*,·,56.6,·,-1.3,0.0
CN(C)c1cccc(C(=O)n2cc(C(=O)c3cc(F)ccc3O)cn2)c1,51.8*,·,10.0,·,·,-0.2
O=C(NC(=S)Nc1ccccn1)c1ccccc1,3.7,0.7,32.5,0.3,39.2*,-3.3
Cn1cnc2cc(NC(=O)c3cccs3)ccc21,·,0.4,93.2*,0.4,13.2,-7.7
CCOC(=O)C1=C(Nc2ccccc2)OCC1=O,8.4,·,12.6,·,·,-5.5
CCN1CCc2nc(NC(=O)Cc3ccc4c(c3)OCCO4)sc2C1,-9.4,·,·,·,·,37.5
Cc1ccccc1CNC(=O)Nc1cccs1,14.8,4.4,34.0,·,·,-7.0
Cc1ccc(Cc2c(-c3ccccc3)nc3cc(C)ccn23)cc1,41.9*,-2.3,·,0.7,1.2,·
Nc1ccc2nc(-c3cccs3)[nH]c2c1,44.2*,-1.0,58.5,·,13.5,0.1
COc1ccc2c3c(n(C)c2c1)[C@H](CO)NCC31CCN(C(C)=O)CC1,·,·,·,0.0,·,·
COc1ccc(C2NN=C(c3ccc(C)cc3)S2)cc1OC (stereo not drawn),·,1.4,56.7,0.0,40.7*,-0.9
COc1ccc(C(=O)Nc2cc3c(oc2=O)CCCC3=O)cc1,·,44.2*,63.1,0.0,-0.4,23.4
O=[N+]([O-])c1ccc2nc(-c3ccccc3)[nH]c2c1,·,-1.1,102.6*,0.4,67.9*,-2.0
COc1cccc(-c2ccc3n(c2=O)C[C@@H]2[C@@H](CO)[C@H](C(=O)N(C)C)[C@H]3N2CC2CC2)c1,-4.6,-0.2,·,0.3,·,·
